HEK293 NFkB inh = inhibitors of PMA/ionomycin-induced NF-kB reporter, primary screen, antigen receptor NF-kB inhibitor project, cell-based, HEK-293 luciferase reporter, luminescence; HEK-293 NF-kB luciferase reporter; AID 465, 2006; 0.21% of 62,000 active; inhibition, % at 3 µM;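 active = inhibition above the mean of all tested compounds plus 3 SD, cut at about 40% in these data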;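 also: 0% = stimulated DMSO wells and 100% = 10 µM reference inhibitor 5653914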
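Timing: 1 h pretreatment, 16 h stimulation, 37 °C; system: HEK-293 cells with stable firefly luciferase reporter driven by four HIV NF-kB elements; doses: 3 µM once, 0.30% DMSO; measured by: luciferase luminescence; control set: DMSO and 10 µM reference inhibitor; repeats: single test; reagent: PMA plus ionomycin mix as NF-kB-activating stimulus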
AP complement = alternative complement pathway inhibitors, primary screen, biochemical, ELISA, human serum, orthogonally pooled compounds. LPS-coated ELISA, C3 deposition; tested in compound mixtures. inhibition, % at 5 µM. 0.08% of 62,000 active;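 active = inhibition above 30% in each of the two pooled mixtures holding the compound, so the lower value exceeds 30%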;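 also: 0% = serum in Mg-EGTA without compound and 100% = EDTA serum blank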
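Assay system: Human serum alternative complement pathway, C3 deposition on LPS-coated wells | Incubation: 1 h serum-compound exposure at 37 °C | Doses: 5 µM per compound in ten-compound mixtures | Read-out: Percent inhibition | Technique: ELISA with HRP anti-human C3 antibody, TMB substrate, absorbance 450 nm | Replication: Two pool placements per compound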
MT1-MMP txn act = MT1-MMP promoter reporter activation – cell-based, luciferase luminescence, primary screen | HT1080 MT1-MMP promoter luciferase reporter, overnight; hits give high values | activation factor at 10 µM | 0.16% of 86,000 active;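 active = activation factor of at least 2 for MT1-MMP transcription at 10 µM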
HER2 expr 66K = inhibitors of Her2 protein expression, primary screen, SKBR-3 cells, AlphaScreen, 66K library; 0.69% of 65,000 active; HER2 level % of control, % at 10 µM; Receptor tyrosine-protein kinase erbB-2 (Homo sapiens), P04626; SKBR-3 HER2 protein level, 18-24 h; hits give low values;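 active = HER2 level under 5% of the carrier-only control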;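 also: 100% = DMSO carrier and 0% = 500 nM PU-H71 HSP90 inhibitor; lower value means stronger loss of Her2 protein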
JNK3 inh = JNK3 kinase activity inhibitors, primary screen, biochemical, human, purified enzyme. Mitogen-activated protein kinase 10 (Homo sapiens), P53779. HTS. inhibition, % at 8 µM. 0.61% of 60,000 active. AID 746, 2007; in the data active = inhibition above about 17%;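 also: 0% = DMSO and 100% = reference inhibitor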
Target sequence (P53779 whole entry, looked up): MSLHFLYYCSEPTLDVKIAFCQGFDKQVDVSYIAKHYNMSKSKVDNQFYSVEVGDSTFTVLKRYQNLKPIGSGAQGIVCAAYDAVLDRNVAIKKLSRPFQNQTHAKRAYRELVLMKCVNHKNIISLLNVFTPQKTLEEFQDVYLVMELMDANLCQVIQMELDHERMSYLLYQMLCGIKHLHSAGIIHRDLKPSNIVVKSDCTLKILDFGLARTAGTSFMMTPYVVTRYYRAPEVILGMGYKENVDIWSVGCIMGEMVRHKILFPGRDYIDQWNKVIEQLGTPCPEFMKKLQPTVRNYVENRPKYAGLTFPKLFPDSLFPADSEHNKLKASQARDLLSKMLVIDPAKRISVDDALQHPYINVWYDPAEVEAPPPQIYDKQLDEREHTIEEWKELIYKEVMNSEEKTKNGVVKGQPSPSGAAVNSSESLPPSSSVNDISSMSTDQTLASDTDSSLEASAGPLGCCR
Active calls of the source: *; nt = no result shown. This is a sample that favours compounds with a hit; in the whole collection about 1.1% have one here.

SMILES | HEK293 NFkB inh | AP complement | MT1-MMP txn act | HER2 expr 66K | JNK3 inh
CN(CC(=O)NC(=O)NCc1ccco1)Cc1nc2ccccc2c(=O)[nH]1 | 6 | 27 | 1 | -33* | -4
CN1C=CC(=C2C(=O)c3ccccc3C2=O)C=C1 | -15 | -3 | 0.6 | 104 | 32*
CCCOC(=O)CN1C(=O)c2ccccc2C1=O | 8 | 21 | 1.2 | 92 | -7
Cc1nn(C)c(C)c1CN(C)C(=O)c1cc2nc(-c3ccco3)cc(C(F)(F)F)n2n1 | 13 | 2 | 1.1 | 88 | -4
COc1cccc(/C=N/n2c(C)nc3ccccc3c2=O)c1O | -6 | 17 | 1.2 | 92 | 3
CCN(CC)c1ccc(-c2nn3c(-c4n[nH]c5c4CCC5)nnc3s2)cc1 | 34 | 14 | 0.7 | -29* | 0
COC(=O)c1sccc1NC(=O)C1CC=CCC1C(=O)O (configuration not stated) | 13 | 0 | 1.1 | 113 | 28*
CC1(C)Oc2ccc3ccc(=O)oc3c2/C(=C/N)C1=O | 17 | 11 | 1.1 | 119 | 3
Nc1ccc(Sc2nnnn2-c2ccccc2)c(Cl)c1 | 5 | -3 | 0.9 | 105 | 2
COc1ccccc1C(=O)N1CCN(S(=O)(=O)c2ccccc2)CC1 | 10 | 17 | 1.2 | 104 | 0
CCCCOC(=O)Nc1ccc(C(N)=O)cc1 | nt | nt | 1.7 | nt | nt
Brc1ccc2c(c1)c1nc3ccccc3nc1n2CCN1CCOCC1 | 2 | 16 | 1.4 | 67 | 11
C=C(C)COc1ccc(-c2[nH]ncc2Oc2ccccc2OCC)c(O)c1 | 4 | 1 | 1.2 | -17* | 2
COc1ccc(N2C(=O)CCC(C(=O)NCc3ccccn3)C2c2ccc(OC)c(OC)c2)cc1 (configuration not stated) | 0 | 12 | 1.2 | 95 | nt
COCCCN1C(=O)c2ccc(C(=O)Nc3cccc(OC)c3)cc2C1=O | nt | nt | 1.3 | nt | nt
COc1ccccc1C(CC(=O)Nc1nccs1)c1ccco1 (configuration not stated) | nt | 20 | 1.2 | -17* | 2
Cc1cc(NC(=O)CSc2nc(CCC3CCCC3)nc3ccccc23)no1 | 8 | 15 | 0.9 | 92 | 2
COc1cccc(C2CC(c3ccc(C)cc3)n3nc(N)nc3N2)c1 (configuration not stated) | 14 | 18 | 1 | 110 | 1
COc1ccccc1N1CCN(C(c2cccs2)c2nnnn2C2CCCC2)CC1 (configuration not stated) | 8 | 7 | 1.2 | -30* | -4
Cc1ccc(S(=O)(=O)N2CCN(C(=O)c3cc4c(C)nn(-c5ccccc5C)c4s3)CC2)cc1 | nt | nt | 1 | nt | nt
O=C(CCn1[nH]c(=O)c2ccccc2c1=O)OC1CCCCC1 | 12 | 0 | 1.1 | -24* | 1
CCCCOCCCNC(=O)CN1C(=O)c2ccccc2C1=O | nt | 6 | nt | -21* | nt
Cc1cc(NC(=O)COC(=O)CSCc2ccc(Cl)c(Cl)c2)no1 | 3 | 0 | 1.2 | 91 | -2
O=S(=O)(NCC1CCCO1)c1cc(Br)c(Br)s1 (configuration not stated) | 16 | nt | 0.9 | 85 | -1
CCCc1nc(SCC(=O)N2CCCC2)c2ccccc2n1 | 2 | 0 | 1 | 66 | 17*
SMILES | HEK293 NFkB inh | AP complement | MT1-MMP txn act | HER2 expr 66K | JNK3 inh
O=C(Cc1cscn1)c1ccc(O)cc1O | nt | nt | 1 | -18* | 2
CC(C)(C)c1ccc(-c2nc(C#N)c(NCc3ccncc3)o2)cc1 | -8 | 10 | 2* | 81 | 0
O=C(N1CCCC1)N1CCN(c2ncnc3c(-c4ccc(Cl)cc4)nsc23)CC1 | -4 | -29 | 1.3 | 57 | -1
Cc1n[nH]c(C)c1S(=O)(=O)N1CCCC(C(=O)N2CCc3ccccc32)C1 (configuration not stated) | 0 | 1 | 1.3 | 82 | -6
CCCN1C=CC(=C2C(=O)c3ccccc3C2=O)C=C1 | 86* | 6 | nt | 128 | 56*
CC(C)n1nc(C(=O)OCC(=O)N(C)C2CCS(=O)(=O)C2)c2ccccc2c1=O (configuration not stated) | 13 | 15 | 1.1 | 89 | 21*
C#CCOC(=O)c1ccccc1C(=O)O | nt | nt | 1.1 | nt | nt
CCOC(=O)c1nnc(-c2cccs2)nc1Oc1ccccc1C(=O)OC | nt | nt | 1.1 | nt | nt
CN1/C(=C/C(=O)c2nc(S(C)(=O)=O)ncc2Cl)C(C)(C)c2ccccc21 | 21 | 6 | nt | -15* | 4
CCn1c(SCC(=O)N2CCOCC2)nc2oc3c(Cl)cc(Cl)cc3c(=O)c2c1=O | 15 | 8 | 1.1 | -1.7* | -5
O=C(NCc1ccco1)Nc1ccc2snnc2c1 | 6 | 15 | 1.2 | 113 | nt
C=CCN=C(NC#N)SCC(=O)c1cccc(OC)c1 | -11 | 0 | 2* | 42 | 0
COc1ccc(-c2nnc3n2N=C(c2ccccc2)CS3)cc1OC | 6 | 0 | 1.1 | 16 | -2
COc1ccc(-c2nc3c(Br)c(N)c(Br)cc3o2)cc1 | nt | nt | 1.7 | 65 | 2
O=C(NCc1ccco1)c1cc(-c2ccccc2)c(N2CCOCC2)s1 | 5 | 0 | 1.2 | 97 | -6
Cc1ccc(C(=O)C2=C(O)C(=O)N(CCCn3ccnc3)C2c2ccc(OC(C)C)cc2)o1 (configuration not stated) | 1 | 2 | 1.1 | 105 | 27*
COc1ccc(-c2nc(C#N)c(NCc3ccc(C)cc3)o2)cc1OC | -10 | 22 | 1.3 | 68 | -7
CC1(C)Oc2ccc3ccc(=O)oc3c2-c2cn[nH]c21 | 13 | nt | 1 | 53 | 26*
CCOC(=O)C1=C(N)OC2=C(C(=O)CC(C)(C)C2)C1c1ccco1 (configuration not stated) | 2 | -14 | 1.1 | 94 | -6
COc1ccccc1CNC(=O)c1cnn2c(C(F)F)cc(C)nc12 | nt | nt | 1 | nt | nt
CCOc1cc(C(=O)NCCOC)ccc1OC | 4 | 10 | 1 | -8.0* | 7
COCCNC(=O)c1ccc(CS(=O)(=O)c2c(Cl)cccc2Cl)o1 | 8 | -3 | 1 | 123 | 5
Cc1cc(Nc2ccccc2)n(-c2ccc(Br)cc2)n1 | nt | nt | 1.3 | nt | nt
O=C(NCc1ccc(F)cc1)C1CCN(C(=O)NCc2ccccc2)CC1 | 19 | 4 | 1.1 | 91 | 4
N=C1N(/N=C/c2ccccc2)C(=Nc2ccccc2)C(=S)N1c1ccccc1 | nt | nt | 2* | nt | nt
CN(C)CCCOC(=O)C1c2ccccc2Oc2ccccc21 | nt | -7 | 1.1 | 86 | 1
CC(Oc1ccccc1F)C(=O)Nc1ccc2ccccc2c1 (configuration not stated) | nt | nt | 2* | nt | nt
Cc1ccc(-c2nsc3c(N4CCC(C(N)=O)CC4)ncnc23)cc1 | 42* | 17 | 1.2 | 82 | 2
